Experimental findings from the array DNA melting data of Ke et al. (doi:10.1101/2024.01.08.574731) are described below.

The nature of data set [1]: folding enthalpy; higher = less favourable; fluorescence melt of hairpins on a sequencing array, two-state fit. The note with it: sodium 0.088 M. The essentials:
(§1)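 Bootstrapped two-state fits yielded melting temperature and folding enthalpy for library hairpins. Cy3 fluorescence, with annealed Cy3 and quencher oligos, was imaged on a sequenced MiSeq flow cell in 50 mM Na-HEPES pH 8.0, 25 mM NaCl in 2.5 °C steps up to 60 °C, and normalised to pre-quench Cy3 and to control constructs. Four replicates were combined by inverse variance, and fitted temperatures were raised by 9.35 °C to match UV melts.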

Data set [2] can be described thus: melting temperature; fluorescence melt of hairpins on a sequencing array, two-state fit, raised by 9.35 °C to match UV melts. The settings on record: sodium 0.088 M. The essentials:
as §1

For GAGGGCCGAAAGGCCTC (((.(((....)))))), the folding enthalpy in data set [1] is -9.74 kcal/mol. For the same sequence, the Tm in data set [2] is 52.6 °C.

For GAGGGCCGAAAGGCTCTC (((.(((....))).))), in data set [1], the folding enthalpy was -30.6 kcal/mol. The Tm in data set [2] is 67 °C.

As for GAGGGCGAAAGCCAGCTC ((((((....)))..))), the folding enthalpy in data set [1] was -13.7 kcal/mol. The Tm in data set [2] was 46.7 °C.

GAGGGCGAAAGCCATCTC ((((((....)))..))): in data set [1], the folding enthalpy is -16.2 kcal/mol. Moreover, the Tm in data set [2] was 65.6 °C.

Take GAGGGCGAAAGCCCCCTC ((((((....)))..))): the folding enthalpy in data set [1] was -7.33 kcal/mol. For the same sequence, the Tm in data set [2] worked out at 42.7 °C.

Regarding GAGGGCGAAAGCCTCCTC ((((((....)))..))), the folding enthalpy in data set [1] is -9.66 kcal/mol. The Tm in data set [2] was found to be 40.5 °C.

As for GAGGGCGAAAGCCTCTC ((((((....))).))), in data set [1], the folding enthalpy is -16.1 kcal/mol. Also, the Tm in data set [2] is 53.2 °C.

With GAGGGCGAAAGCCTTCTC ((((((....)))..))), the folding enthalpy in data set [1] is -16.6 kcal/mol. In data set [2], the Tm was determined as 52 °C.

Consider GAGGGCGCGAAAGCGCTC (((..(((....)))))), for which the folding enthalpy in data set [1] is -7.69 kcal/mol. Also, the Tm in data set [2] came out at 42.5 °C.

Regarding GAGGGCGGAAACACCCCC (.(((.(....).))).), in data set [1], the folding enthalpy is -16.4 kcal/mol. Moreover, in data set [2], the Tm was determined as 30.9 °C.

With GAGGGCGGAAACGCTCTC (((.(((....))).))), in data set [1], the folding enthalpy was -31.9 kcal/mol. Besides, in data set [2], the Tm was 57.2 °C.

For the sequence GAGGGGGGAAACCCCCCC (.(((((....))))).), the folding enthalpy in data set [1] was -8.39 kcal/mol. The Tm in data set [2] came to 52.5 °C.

With GAGGTACGAAAGTACTC (((.(((....)))))), the folding enthalpy in data set [1] was -13.6 kcal/mol. Also, the Tm in data set [2] is 45.8 °C.

For the sequence GAGGTACGAAAGTAGCTC (((.(((....))).))), in data set [1], the folding enthalpy is -44.4 kcal/mol. Besides, the Tm in data set [2] is 57.9 °C.

As to GAGGTACGAAAGTATCTC (((.(((....))).))), the folding enthalpy in data set [1] was -32.3 kcal/mol. The Tm in data set [2] was found to be 50.5 °C.

For GAGGTAGGAAACTACCCC (.(((((....))))).), the folding enthalpy in data set [1] is -12.1 kcal/mol. In data set [2], the Tm was determined as 39.1 °C.

For the sequence GAGGTAGGAAACTACCTC (((((((....))))))), the folding enthalpy in data set [1] is -37.2 kcal/mol. In data set [2], the Tm worked out at 60 °C.

Consider GAGGTCGGAAACGACCCC (.(((((....))))).), for which, in data set [1], the folding enthalpy is -9.23 kcal/mol. Further, the Tm in data set [2] was 48.3 °C.

For GAGGTCGGAAACGACTTC ((.((((....)))).)), in data set [1], the folding enthalpy is -20.9 kcal/mol. Besides, the Tm in data set [2] is 48.6 °C.

As for GAGGTGACGAAAGTCCTC (((..(((....)))))), the folding enthalpy in data set [1] is -17.6 kcal/mol. Also, the Tm in data set [2] was 34.9 °C.

GAGGTGGGAAACCACTTC ((.((((....)))).)): the folding enthalpy in data set [1] was -21.4 kcal/mol. Also, the Tm in data set [2] is 46 °C.

In the case of GAGGTGGGAAACCGCCTC ((((.((....)).)))), the folding enthalpy in data set [1] was -46.9 kcal/mol. In addition, in data set [2], the Tm amounted to 57.1 °C.

In the case of GAGGTTCCGAAAGGACTC (((..(((....)))))), the folding enthalpy in data set [1] is -14.9 kcal/mol. Also, the Tm in data set [2] came out at 31.6 °C.

GAGGTTGCGAAAGCACTC (((..(((....)))))): in data set [1], the folding enthalpy was -11.3 kcal/mol. The Tm in data set [2] amounted to 33.9 °C.

Take GAGGTTGGAAACAGTCTC (((..((....))..))): the folding enthalpy in data set [1] was -10.1 kcal/mol. In data set [2], the Tm is 25.6 °C.

Turning to GAGTAACCGAAAGGTCTC (((..(((....)))))), the folding enthalpy in data set [1] was -16.7 kcal/mol. Besides, the Tm in data set [2] worked out at 33.2 °C.

Consider GAGTAACGAAAGTTTCTC (((.(((....))).))), for which the folding enthalpy in data set [1] is -30.1 kcal/mol. For the same sequence, the Tm in data set [2] was determined as 40.3 °C.

In the case of GAGTAAGGAAACTTACCC (.(((((....))))).), the folding enthalpy in data set [1] is -14.6 kcal/mol. For the same sequence, the Tm in data set [2] is 28.4 °C.

Take GAGTACCCGAAAGGGCTC (((..(((....)))))): the folding enthalpy in data set [1] is -15.3 kcal/mol. In addition, the Tm in data set [2] stood at 32.4 °C.

Take GAGTACGAAAGTAAACTC ((((((....)))..))): in data set [1], the folding enthalpy is -26.2 kcal/mol. Moreover, in data set [2], the Tm is 35.9 °C.

For the sequence GAGTACGAAAGTAATCTC ((((((....)))..))), the folding enthalpy in data set [1] is -27.2 kcal/mol. In data set [2], the Tm was 42.5 °C.

With GAGTACGAAAGTACACTC ((((((....)))..))), in data set [1], the folding enthalpy was -16.2 kcal/mol. In addition, the Tm in data set [2] amounted to 48.3 °C.

Consider GAGTACGAAAGTACCCTC ((((((....)))..))), for which the folding enthalpy in data set [1] is -13.2 kcal/mol. Besides, the Tm in data set [2] was 38.6 °C.

GAGTACGAAAGTAGACTC ((((((....)))..))): in data set [1], the folding enthalpy was -16.8 kcal/mol. For the same sequence, the Tm in data set [2] worked out at 35.8 °C.

As to GAGTACGAAAGTATACTC ((((((....)))..))), the folding enthalpy in data set [1] was -19.7 kcal/mol. For the same sequence, the Tm in data set [2] was found to be 34.4 °C.

As to GAGTACGGAAACGTACCC (.(((((....))))).), the folding enthalpy in data set [1] is -15.5 kcal/mol. Also, the Tm in data set [2] stood at 42.2 °C.

As for GAGTAGCGAAAGCTTCTC (((.(((....))).))), the folding enthalpy in data set [1] is -26.4 kcal/mol. Besides, the Tm in data set [2] came to 47.2 °C.
